# Measured values published in ChEMBL document CHEMBL1782042, “Efficient microwave-assisted synthesis and antitumor activity of novel 4,4'-methylenebis[2-(3-aryl-4,5-dihydro-1H-pyrazol-5-yl)phenols]” (Eur J Med Chem, 2011).
# Assays:
# [1] = tested on: NCI-H322M; experiment: Cytotoxicity against human NCI-H322M cells; assay type: cell-based
# Method in brief: (§1)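 NCI 60 human tumour cell line screen, second stage at five concentrations (100, 10, 1.0, 0.1 and 0.01 μM). Continuous drug exposure for 48 h, with cell growth estimated by sulforhodamine B protein staining. GI50 is the drug concentration giving a 50% reduction in net protein increase relative to control cells over the incubation.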
# [2] = tested on: NCI-H460; experiment: Cytotoxicity against human NCI-H460 cells; assay type: cell-based; method in brief: as §1
# [3] = tested on: NCI-H522; experiment: Cytotoxicity against human NCI-H522 cells; assay type: cell-based; method in brief: as §1
# [4] = tested on: HCT-116; experiment: Cytotoxicity against human HCT116 cells; assay type: cell-based; method in brief: as §1
# [5] = tested on: SF-268; experiment: Cytotoxicity against human SF268 cells; assay type: cell-based; method in brief: as §1
# [6] = tested on: LOX IMVI; experiment: Cytotoxicity against human LOXIMVI cells; assay type: cell-based; method in brief: as §1
# [7] = tested on: CCRF-CEM; experiment: Anticancer activity against human CCRF-CEM cells after 48 hrs by sulforhodamine B assay; assay type: functional
# Method in brief: (§2)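 NCI 60-cell-line in vitro screen, second stage: five concentration levels (100, 10, 1.0, 0.1 and 0.01 μM) with 48 h continuous drug exposure. Cell growth was estimated by sulforhodamine B protein staining. GI50 is the drug concentration that gives a 50% reduction in net protein increase relative to control cells over the incubation.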
# [8] = tested on: HL-60(TB); experiment: Anticancer activity against human HL-60(TB) cells after 48 hrs by sulforhodamine B assay; assay type: functional; conditions: HL-60, 48 h; method in brief: as §1
# [9] = tested on: K562; experiment: Anticancer activity against human K562 cells after 48 hrs by sulforhodamine B assay; assay type: functional; conditions: K562, 48 h; method in brief: as §2
# [10] = tested on: M14; experiment: Cytotoxicity against human M14 cells; assay type: cell-based; method in brief: as §1
# [11] = tested on: SK-MEL-28; experiment: Cytotoxicity against human SK-MEL-28 cells; assay type: cell-based; method in brief: as §1
# [12] = tested on: SK-MEL-5; experiment: Cytotoxicity against human SK-MEL-5 cells; assay type: cell-based; method in brief: as §1
# [13] = tested on: UACC-62; experiment: Cytotoxicity against human UACC62 cells; assay type: cell-based
# Method in brief: (§3)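 NCI 60 human tumour cell line screen; five concentration levels (100, 10, 1.0, 0.1 and 0.01 μM), 48 h continuous drug exposure. Cell growth estimated by sulforhodamine B (SRB) protein staining. GI50 taken as the drug concentration giving a 50% reduction in net protein increase relative to control cells over the incubation.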
# [14] = tested on: OVCAR-3; experiment: Cytotoxicity against human OVCAR3 cells; assay type: cell-based; method in brief: as §1
# [15] = tested on: OVCAR-5; experiment: Cytotoxicity against human OVCAR5 cells; assay type: cell-based; method in brief: as §1
# [16] = tested on: NCI/ADR-RES; experiment: Cytotoxicity against human NCI/ADR-RES cells; assay type: cell-based; method in brief: as §1
# [17] = tested on: 786-0; experiment: Cytotoxicity against human 786-0 cells; assay type: cell-based; method in brief: as §1
# [18] = tested on: A498; experiment: Cytotoxicity against human A498 cells; assay type: cell-based; method in brief: as §1
# [19] = tested on: CAKI-1; experiment: Cytotoxicity against human Caki1 cells; assay type: cell-based; method in brief: as §1
# [20] = tested on: SN12C; experiment: Cytotoxicity against human SN12C cells; assay type: cell-based; method in brief: as §3
# [21] = tested on: RPMI-8226; experiment: Anticancer activity against human RPMI8226 cells after 48 hrs by sulforhodamine B assay; assay type: functional; conditions: RPMI-8226, 48 h; method in brief: as §2
# [22] = tested on: A549; experiment: Anticancer activity against human A549 cells after 48 hrs by sulforhodamine B assay; assay type: functional; conditions: A549, 48 h; method in brief: as §2
# [23] = tested on: NCI-H23; experiment: Anticancer activity against human NCI-H23 cells after 48 hrs by sulforhodamine B assay; assay type: functional; conditions: NCI-H23, 48 h; method in brief: as §2
# [24] = tested on: NCI-H322M; experiment: Anticancer activity against human NCI-H322M cells after 48 hrs by sulforhodamine B assay; assay type: functional; method in brief: as §2
# [25] = tested on: NCI-H460; experiment: Anticancer activity against human NCI-H460 cells after 48 hrs by sulforhodamine B assay; assay type: functional; conditions: NCI-H460, 48 h; method in brief: as §2
# [26] = tested on: NCI-H522; experiment: Anticancer activity against human NCI-H522 cells after 48 hrs by sulforhodamine B assay; assay type: functional; conditions: NCI-H522, 48 h; method in brief: as §2
# [27] = tested on: COLO 205; experiment: Anticancer activity against human COLO205 cells after 48 hrs by sulforhodamine B assay; assay type: functional; conditions: COLO 205, 48 h; method in brief: as §2
# [28] = tested on: HCC 2998; experiment: Anticancer activity against human HCC2998 cells after 48 hrs by sulforhodamine B assay; assay type: functional; conditions: HCC 2998, 48 h; method in brief: as §2
# [29] = tested on: HCT-116; experiment: Anticancer activity against human HCT116 cells after 48 hrs by sulforhodamine B assay; assay type: functional; conditions: HCT-116, 48 h; method in brief: as §2
# [30] = tested on: HCT-15; experiment: Anticancer activity against human HCT15 cells after 48 hrs by sulforhodamine B assay; assay type: functional; conditions: HCT-15, 48 h; method in brief: as §2
# [31] = tested on: TK-10; experiment: Cytotoxicity against human TK10 cells; assay type: cell-based; method in brief: as §3
# [32] = tested on: DU-145; experiment: Cytotoxicity against human DU145 cells; assay type: cell-based; method in brief: as §1
# [33] = tested on: MDA-MB-231; experiment: Cytotoxicity against human MDA-MB-231 cells; assay type: cell-based; method in brief: as §1
# [34] = tested on: Hs-578T; experiment: Cytotoxicity against human Hs578T cells; assay type: cell-based; method in brief: as §1
# [35] = tested on: BT-549; experiment: Cytotoxicity against human BT549 cells; assay type: cell-based; method in brief: as §1
# [36] = tested on: T47D; experiment: Cytotoxicity against human T47D cells; assay type: cell-based; method in brief: as §3
# [37] = tested on: SW-620; experiment: Anticancer activity against human SW620 cells after 48 hrs by sulforhodamine B assay; assay type: functional; conditions: SW-620, 48 h
# Method in brief: (§4)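 NCI 60-cell-line screen, second stage. Five concentration levels (100, 10, 1.0, 0.1 and 0.01 μM), 48 h continuous drug exposure. Cell growth was estimated by sulforhodamine B protein staining. GI50 is the concentration giving a 50% reduction in net protein increase relative to control cells over the drug incubation. Compounds entered this stage after an earlier single-dose screen.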
# [38] = tested on: SNB-75; experiment: Anticancer activity against human SNB75 cells after 48 hrs by sulforhodamine B assay; assay type: functional; conditions: SNB-75, 48 h; method in brief: as §4
# [39] = tested on: U-251; experiment: Anticancer activity against human U251 cells after 48 hrs by sulforhodamine B assay; assay type: functional; conditions: U-251, 48 h; method in brief: as §4
# [40] = tested on: Malme-3M; experiment: Anticancer activity against human MALME-3M cells after 48 hrs by sulforhodamine B assay; assay type: functional; method in brief: as §2
# [41] = tested on: UACC-257; experiment: Anticancer activity against human UACC257 cells after 48 hrs by sulforhodamine B assay; assay type: functional; conditions: UACC-257, 48 h; method in brief: as §4
# [42] = tested on: IGROV-1; experiment: Anticancer activity against human IGROV1 cells after 48 hrs by sulforhodamine B assay; assay type: functional; conditions: IGROV-1, 48 h; method in brief: as §2
# [43] = tested on: OVCAR-5; experiment: Anticancer activity against human OVCAR5 cells after 48 hrs by sulforhodamine B assay; assay type: functional; conditions: OVCAR-5, 48 h; method in brief: as §2
# [44] = tested on: OVCAR-8; experiment: Anticancer activity against human OVCAR8 cells after 48 hrs by sulforhodamine B assay; assay type: functional; conditions: OVCAR-8, 48 h; method in brief: as §2
# [45] = tested on: 786-0; experiment: Anticancer activity against human 786-0 cells after 48 hrs by sulforhodamine B assay; assay type: functional; conditions: 786-0, 48 h; method in brief: as §2
# [46] = tested on: A498; experiment: Anticancer activity against human A498 cells after 48 hrs by sulforhodamine B assay; assay type: functional; conditions: A498, 48 h; method in brief: as §2
# [47] = tested on: RXF 393; experiment: Anticancer activity against human RXF393 cells after 48 hrs by sulforhodamine B assay; assay type: functional; conditions: RXF 393, 48 h; method in brief: as §2
# [48] = tested on: DU-145; experiment: Anticancer activity against human DU145 cells after 48 hrs by sulforhodamine B assay; assay type: functional; conditions: DU-145, 48 h; method in brief: as §2
# [49] = tested on: Hs-578T; experiment: Anticancer activity against human Hs578T cells after 48 hrs by sulforhodamine B assay; assay type: functional; method in brief: as §2
# [50] = tested on: T47D; experiment: Anticancer activity against human T47D cells after 48 hrs by sulforhodamine B assay; assay type: functional; method in brief: as §4
# [51] = tested on: CCRF-CEM; experiment: Cytotoxicity against human CCRF-CEM cells; assay type: cell-based; method in brief: as §1
# [52] = tested on: HL-60(TB); experiment: Cytotoxicity against human HL-60(TB) cells; assay type: cell-based; method in brief: as §1
# [53] = tested on: K562; experiment: Cytotoxicity against human K562 cells; assay type: cell-based; method in brief: as §1
# [54] = tested on: SR; experiment: Cytotoxicity against human SR cells; assay type: cell-based; method in brief: as §3
smiles,measurement,setting,value
Oc1ccc(Cc2ccc(O)c(C3CC(c4ccc(Cl)cc4)=NN3)c2)cc1C1CC(c2ccc(Cl)cc2)=NN1 (centres undefined),LC50,[1],> 100 µM
same,LC50,[2],> 100 µM
same,LC50,[3],46.2 µM
same,LC50,[4],> 100 µM
same,LC50,[5],> 100 µM
same,LC50,[6],> 100 µM
same,GI50,[7],1.94 µM
same,GI50,[8],2.66 µM
same,GI50,[9],1.75 µM
same,LC50,[10],> 100 µM
same,LC50,[11],> 100 µM
same,LC50,[12],36.7 µM
same,LC50,[13],43.6 µM
same,LC50,[14],> 100 µM
same,LC50,[15],> 100 µM
same,LC50,[16],> 100 µM
same,LC50,[17],> 100 µM
same,LC50,[18],> 100 µM
same,LC50,[19],> 100 µM
same,LC50,[20],> 100 µM
same,GI50,[21],5.09 µM
same,GI50,[22],2.45 µM
same,GI50,[23],3.3 µM
same,GI50,[24],4.17 µM
same,GI50,[25],2.15 µM
same,GI50,[26],2.95 µM
same,GI50,[27],5.44 µM
same,GI50,[28],4.88 µM
same,GI50,[29],1.85 µM
same,GI50,[30],2.51 µM
same,LC50,[31],> 100 µM
same,LC50,[32],> 100 µM
same,LC50,[33],> 100 µM
same,LC50,[34],> 100 µM
same,LC50,[35],> 100 µM
same,LC50,[36],> 100 µM
same,GI50,[37],3.29 µM
same,GI50,[38],4.26 µM
same,GI50,[39],1.8 µM
same,GI50,[40],5.08 µM
same,GI50,[41],2.56 µM
same,GI50,[42],4.11 µM
same,GI50,[43],6.1 µM
same,GI50,[44],2.46 µM
same,GI50,[45],3.81 µM
same,GI50,[46],5.37 µM
same,GI50,[47],3.99 µM
same,GI50,[48],3.46 µM
same,GI50,[49],2.76 µM
same,GI50,[50],3.79 µM
same,LC50,[51],> 100 µM
same,LC50,[52],> 100 µM
same,LC50,[53],> 100 µM
same,LC50,[54],> 100 µM
